Measurements of several laboratories.
Lines come from different studies, so protocols differ.
DRD3: D(3) dopamine receptor (DRD3, Homo sapiens, UniProt P35462)
SLC6A3: Sodium-dependent dopamine transporter (SLC6A3, Homo sapiens, UniProt Q01959)
CA12: Carbonic anhydrase 12 (CA12, Homo sapiens, UniProt O43570)

Cc1[nH]c(C)c(S(=O)(=O)Nc2ccc(S(C)(=O)=O)c(Cl)c2)c1C(=O)N1CCC(F)(F)C1
IC50 (DRD3; G protein activation; antagonist; BRET): 23 µM

N#CC[C@@]12C[C@@H]1[C@@H](n1cnc3c(NC4CC4)nc(C#Cc4ccc(Cl)s4)nc31)[C@H](O)[C@@H]2O
EC50 (SLC6A3; ligand displacement; radioligand): 0.2 µM

Cc1ccc(NS(=O)(=O)c2c(C)[nH]c(C)c2C(=O)N2CCC2)cc1Cl
IC50 (DRD3; β-arrestin recruitment; antagonist): 35 µM

Cc1ccc(-n2cc(COC(=O)c3ccc(=O)oc3)nn2)cc1
Ki (CA12; enzyme activity; inhibitor; stopped-flow): 62.6 µM

Cc1[nH]cc(S(=O)(=O)Nc2ccc(C(F)(F)F)c(Cl)c2)c1C(=O)N(C)C
IC50 (DRD3; G protein activation; antagonist; BRET): 6.3 µM

CCOC(=O)[C@@]12C[C@@H]1[C@@H](n1cnc3c(NCCCCCc4ccccc4)nc(C#Cc4ccc(Cl)s4)nc31)[C@H](O)[C@@H]2O
Ki (SLC6A3; ligand displacement; radioligand): 3.1 µM

COc1cc(C(F)(F)F)c(Cl)cc1NS(=O)(=O)c1c(C)[nH]c(C)c1C(=O)N1CCC(F)(F)C1
IC50 (DRD3; β-arrestin recruitment; antagonist): 7.2 µM

CCOC(=O)[C@@]12C[C@@H]1[C@@H](n1ccc3c(NCCCCc4ccccc4)nc(C#Cc4ccccc4)nc31)[C@H](O)[C@@H]2O
Ki (SLC6A3; ligand displacement; radioligand): 8 µM

Cc1c(Cl)c(=O)oc2cc(OCCCCSC#N)ccc12
Ki (CA12; enzyme activity; inhibitor; stopped-flow): 0.0591 µM

CC(C)(Sc1ccc(CCN(CCCCC2CCCCC2)C(=O)NC2CCCCC2)cc1)C(=O)O
Kd (Triggering receptor expressed on myeloid cells 2 (Homo sapiens, UniProt Q9NZC2); binding; SPR): 86.2 µM

O=C(OCc1cn(-c2ccc(Cl)cc2)nn1)c1ccc(=O)oc1
Ki (CA12; enzyme activity; inhibitor; stopped-flow): 61.3 µM

CCN(C)C(=O)c1c(C)[nH]c(C)c1S(=O)(=O)Nc1ccc(C(F)(F)F)c(Cl)c1
IC50 (DRD3; G protein activation; antagonist; BRET): 13 µM

Cc1ccc(-n2cc(CNC(=O)c3ccc(=O)oc3)nn2)cc1
Ki (CA12; enzyme activity; inhibitor; stopped-flow): 57.8 µM

CNc1nc(I)nc2c1ncn2[C@H]1[C@H](O)[C@H](O)[C@]2(CC#N)C[C@H]12
EC50 (SLC6A3; ligand displacement; radioligand): > 10 µM

O=C(Oc1ccc(Cl)cc1)c1ccc(=O)oc1
Ki (CA12; enzyme activity; inhibitor; stopped-flow): 76.3 µM

Cc1[nH]c(C)c(S(=O)(=O)Nc2ccc(C(F)(F)F)c(Cl)c2)c1C(=O)N1CC[C@@H](F)C1
IC50 (DRD3; G protein activation; antagonist; BRET): 1 µM

OC[C@@]12C[C@@H]1[C@@H](n1cnc3c(Nc4ccccc4)nc(I)nc31)[C@H](O)[C@@H]2O
EC50 (SLC6A3; ligand displacement; radioligand): 3 µM

O=C(NCc1cn(-c2ccccc2)nn1)c1ccc(=O)oc1
Ki (CA12; enzyme activity; inhibitor; stopped-flow): 62 µM
